# Fewer inactive variants are shown than the library holds.
# B1: tRNA (parent)
# chain: GUUCCGUUGGCGUAAUGGUAACGCGUCUCCCUCCUAAGGAGAAGACUGCGGGUUCGAGUCCCGUACGGAACG
# Variants of: B1
# Experiment: yeast fitness relative to wild type (ratio to wild type); higher = fitter; tRNA-Arg(CCU), competitive growth, 37 C, YPD
# In short: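 A pool of Saccharomyces cerevisiae strains, each with a tRNA-Arg(CCU) gene variant at the native genomic locus, was competed in YPD at 37°C for 24 hours across six parallel replicates. The variants had been chemically synthesised at a 3% per-site mutation rate over 69 sites, and gene amplicons before and after competition were read by 100-nucleotide paired-end sequencing. Darwinian fitness relative to wild type rested on changes in genotype frequencies. Genotypes required ≥ 100 starting reads, and estimates < 0.5 were set to 0.5.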
row,Variant,yeast fitness
1,GAUCGGUUGGCGUAAUGGUAACGUGUCUCGCUCCUAAGGAGAAGACUGGGGGUUCGAGUCGCGUACGGAACG [U2A C5G C24U C30G C49G C61G],≤ 0.5
2,GAUGCGUAGGCAUAAUGGUAACGCGUCUCCCUCCUAAGGAGAAGACUACGGGUUCGAGUCCCGUACGGCACG [U2A C4G U8A G12A G48A A69C],0.544
3,GAUGCGUUAGCGUAAUGGUAACGCGUCUCCCUCCUAAGGAGAAAACUGCGGGUCCGAGUCCCGUACGGAACG [U2A C4G G9A G44A U54C],≤ 0.5
4,GAUCCGUUGGCGUAAUGGUAACGCGUCUCCCUCCUAAGGAGAAGCCUGCGGGUUCGAGUCCCGUACGGAACG [U2A A45C],0.933
5,GAUCUGUUGGCGUAAUGGUAUCGCGUCUCGCUCCUAAGGAGAAGACUGCGGGUUCGAGUCCCGUACGGAUCG [U2A C5U A21U C30G A70U],≤ 0.5
6,GAUCGGUUGGCGUGAUGGUAACGCGUCUCGCUCCUAAGGAGAAGAUUGCGGGUUCGAGUCCCGUACGGAACG [U2A C5G A14G C30G C46U],≤ 0.5
7,GAUGCGUUGGCGUUAUGGUAACGCGUCUCCCUCCUAAGGAGAAGACUGCGGGUUCGAGUACCGUACGGAACG [U2A C4G A14U C60A],≤ 0.5
8,GAUACGUUGGCGUAAUGGUAAAGCGUCUCCCUCCUAAGGAGAAGACUGCGGGUUUGAGUCCCGUACGGAACG [U2A C4A C22A C55U],≤ 0.5
9,GAUCGGUUGGCGUAAUGGUAACGCGUCUCCCUCCUAAGGAGAAGACUGCGGGAUCGAGUCCCGUAUGGAACG [U2A C5G U53A C66U],≤ 0.5
10,GAUCCGUUGGCGUAAUGGUAACGCGUCUCCCUCCUAAGGAGAAGACUGCGGGUUCGAGUCCCGUACGGACCG [U2A A70C],1
11,GAUCAGUUGGCGUAAUGGUAACGCGUCUCUCUCCUAAGGAGAAGACUGCGGGUUCGAGUCCCGUACGGUACG [U2A C5A C30U A69U],≤ 0.5
12,GAUCGGUAGGCGUAAUGGUAACGCGUCUCCCUCCUAAGGAGAAAACUACCGGUUCGAGUCCCGUACGGAACG [U2A C5G U8A G44A G48A G50C],≤ 0.5
13,GAUCCGUUGGCGUAAUGGUAACGCGUCUCCCUCCUAAGGAGAGGACUGCGGGUUCGAGUCCCGUACGGAACG [U2A A43G],0.988
14,GAUCCGUUGGCGUAAUGGUAACGCGUCUCCCUCCUAAGGAGAUGACUGCGGGUUCGAGUCCCGUACGGAACG [U2A A43U],0.956
15,GAUCGGUUGGCGUUAUGGAAACCCGUCUACCUCCUAAGGAGAAGACUGCGGGUUCGAGUCCCGUAAGGAACG [U2A C5G A14U U19A G23C C29A C66A],≤ 0.5
16,GAUCCGUUGGCGUAAUGGUAACGCGUCUCCCUCCUAAGGAGAAGCCUGCGGGUUAGAGUCCCGUACGGAACG [U2A A45C C55A],≤ 0.5
17,GAUCAGUUGGCGUAAUGGUAACGCGUCUUCCUCCUAAGGAGAAGACUGCGGGUUCGAGUCCUGUACGGAUCG [U2A C5A C29U C62U A70U],≤ 0.5
18,GAUGCGUUGGCGUAAUGGUAACGCGUCUCCCUCCUAACGAGAAGUCUGCCGAUUCGAGUCCCGUACGGAACG [U2A C4G G38C A45U G50C G52A],0.849
19,GAUACGUUGGCGUAAUGGGAACGCGUCUCCCUCCUAAGGAGAAGACUGCGGGUUCGAGUCCCGUACGGAACG [U2A C4A U19G],≤ 0.5

row,Variant,yeast fitness
1,GAUCUGUUGGCGUAAUGGUAACGCGUCUGCCUCCUAUGGAGAAGACUGCGGGUUCGAGUCCCGUACGGAACG [U2A C5U C29G A37U],0.512
2,GAUCCGUUGGCGUAAUGGUAACGCGUCUCCCUCCUAAGGAGAAGACUGCGGGUUCGCGUCCCGUACGGAACG [U2A A57C],0.607
3,GAUCCGUUGGCGUAAUGGUAACGCGUCUCCCUCCUAAGGAGAAGCCUGCGGGUUCGAGUCCCGUACGGACCG [U2A A45C A70C],0.758
4,GAUCGGUUGGCGUGAUGGUAACGCGUCUCGCUCCUAAGGAGAAGAUUGCGGGUUCGAGUCCCGUAAGGAUCG [U2A C5G A14G C30G C46U C66A A70U],≤ 0.5
5,GAUCAGUUGGCGUAAUGGUAACGCGUCUCCCUCCUAAGGAGAAGACUGCAGGUUCGAGUCCCGUACGGAACG [U2A C5A G50A],≤ 0.5
6,GAUCAGUUGGCGUAAUGGUAACGCGUCUCCCUCCUAAGGAGAAGACUGCGGGUUCGAGUCCCGCACGGAACG [U2A C5A U64C],0.595
7,GAUCCGUUGGCGUAAUGGUAACGCGUCUCCCUCCUAAGGAGAAGACUGCGGGUUCGAGUCCCGUUCGGAACG [U2A A65U],0.812
8,GAUCCGUUGGCGUAAUGGUAACGCGUCUCCCUCCUAAGGAGAAGACUGCGGGUUCGAGUCCCGUGCGGAACG [U2A A65G],0.938
9,GAUCGGUAGGCGUAAUGGUAACGUGUCUCCCUCCUAAGGAGAAGACUGCGGGUUCGAGUCGCGUAUGGUACG [U2A C5G U8A C24U C61G C66U A69U],≤ 0.5
10,GAUCAGUUGGUGUAAUGGUAACGCGUGUCCCUCCUAAGGAGAAGACUGCGGGUUCGAGUACCGUACGGAACG [U2A C5A C11U C27G C60A],≤ 0.5
11,GAUCGGUUGGGGUAAUGGUGACGCGUCUCCCUCCUAAGGAGAAGACUGCGGGUUCGAGUCCCGUACGGAACG [U2A C5G C11G A20G],≤ 0.5
12,GAUCCGUUGGCGUAAUGGUAACGCGUCUCCCUCCUAAGGAGAAGCCUGCGGGUUCGAGUCCCGUCCGGAACG [U2A A45C A65C],0.764
13,GAUCCGUUGGCGUAAUGGUAACGCGUCUCCCUCCUAAGGAGAAGCCUGCGGGUUCGAGUCCCGUUCGGAACG [U2A A45C A65U],0.624
14,GAUCGGUUGGGGUAAUGGCGACGCGUCUCCCUCCUAAGGAGAAGACUGCGGGUUCGAGUCCCGUACGGAACG [U2A C5G C11G U19C A20G],≤ 0.5
15,GAUCAGUUCGCGUAACGGUAACGCCUCUCCCUCCUAAGGAGAAGACUGCGGGUUCGAGUCCCGUCCGGAACG [U2A C5A G9C U16C G25C A65C],≤ 0.5
16,GAUACGUUGGCGCAAUGGUAACGCGUCUCCCUCCUAAGGAGGAGACUGCGGGUUCGAGUCUCGUACGGAACG [U2A C4A U13C A42G C61U],≤ 0.5
17,GAUUCGUUGGCGUAAUGGUAACGCGUCUCCCUCCUAAGGAGAACACUGCGGGUUCGAGUCACGUACGGAACG [U2A C4U G44C C61A],≤ 0.5
18,GAUCGGUUGGCGUAAUGGUAACGCGUCUCCCUCCUAUGGAGAAGACUGUGGGUUCGAGUCUCGUACGGAACG [U2A C5G A37U C49U C61U],≤ 0.5
19,GAUCAGUUGGCGUAAUGGUAACGCGUCUCCCUCCUAAGGAGAAGACUGCGGGUUCGAGUACCGUACGGAACG [U2A C5A C60A],≤ 0.5
